# Results published in ChEMBL document CHEMBL3525963, “Tissue distribution and elimination of [14C]apixaban in rats” (Drug Metab Dispos, 2011).
# How the values were obtained:
# [1] = system: Harderian gland; assay: Biodistribution in male Sprague-Dawley rat harderian gland at 5 mg/kg, po administered as single dose measured after 0.5 hrs; type: ADME, organism-based; design: dose 5 mg/kg, dosed compound name [14C]-apixaban, route oral; settings: in vivo
# Method in brief: (§1)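 [¹⁴C]Apixaban given by oral gavage at 5 mg/kg (100 μCi/kg) in 0.5% Tween 80 in Labrafil (1.0 mg/mL dosing solution) to rats fasted overnight through 4 h post-dose. One rat per time point; carcass frozen in hexane/dry ice. Quantitative whole-body autoradiography used 40 µm sagittal sections and a phosphor imaging plate calibrated with [¹⁴C]glucose standards (0.001–6.5 μCi/g). Read-out in µg eq apixaban/g; LLOQ 0.037 μg eq/g.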
# [2] = system: Rattus norvegicus; assay: Biodistribution in male Sprague-Dawley rat salivary gland at 5 mg/kg, po administered as single dose measured after 0.5 hrs; type: ADME, organism-based; design: dose 5 mg/kg, dosed compound name [14C]-apixaban, route oral; settings: in vivo
# [3] = system: Adrenal gland; assay: Biodistribution in male Sprague-Dawley rat adrenal gland at 5 mg/kg, po administered as single dose measured after 24 hrs; type: ADME, organism-based; design: dose 5 mg/kg, dosed compound name [14C]-apixaban, route oral; settings: in vivo
# Method in brief: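 Fasted male SD rats (225-252 g) each received one oral gavage dose of [14C]apixaban, 5 mg/kg (100 μCi/kg), in 0.5% Tween 80/Labrafil vehicle. One rat was killed per time point, from 0.5 to 168 h. Frozen carcasses were cut into 40 µm sagittal whole-body sections and read by QWBA phosphor imaging against [14C]glucose calibrants. Results are in µg apixaban eq/g; BLQ <0.037 µg eq/g.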
# [4] = system: Rattus norvegicus; assay: Biodistribution in male Sprague-Dawley rat kidney cortex at 5 mg/kg, po administered as single dose measured after 24 hrs; type: ADME, organism-based; design: dose 5 mg/kg, dosed compound name [14C]-apixaban, route oral; settings: in vivo
# [5] = system: Rattus norvegicus; assay: Biodistribution in female Sprague-Dawley rat bone marrow at 5 mg/kg, po administered as single dose measured after 72 hrs; type: ADME, organism-based; design: dose 5 mg/kg, dosed compound name [14C]-apixaban, route oral; settings: in vivo
# Method in brief: (§2)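 Quantitative whole-body autoradiography was run after a single 5 mg/kg (100 μCi/kg) oral gavage to fasted female or pregnant SD rats, one rat per time point. Carcasses were frozen in hexane/dry ice, and 40 µm sagittal sections were dried at −20°C for at least 48 h. Sections were exposed to a phosphor plate alongside [14C]glucose standards (0.001–6.5 µCi/g). Results are µg eq/g, with LLOQ 0.037 µg eq/g.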
# [6] = system: Harderian gland; assay: Biodistribution in female Sprague-Dawley rat harderian gland at 5 mg/kg, po administered as single dose measured after 24 hrs; type: ADME, organism-based; design: dose 5 mg/kg, dosed compound name [14C]-apixaban, route oral; settings: in vivo; method in brief: as §2
# [7] = system: Rattus norvegicus; assay: Biodistribution in female Sprague-Dawley rat bone marrow at 5 mg/kg, po administered as single dose measured after 24 hrs; type: ADME, organism-based; design: dose 5 mg/kg, dosed compound name [14C]-apixaban, route oral; settings: in vivo; method in brief: as §2
# [8] = system: Rattus norvegicus; assay: Biodistribution in female Sprague-Dawley rat brown fat at 5 mg/kg, po administered as single dose measured after 8 hrs; type: ADME, organism-based, Brown adipose tissue; design: dose 5 mg/kg, dosed compound name [14C]-apixaban, route oral; settings: in vivo
# Method in brief: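 [14C]apixaban (20 μCi/mL in dosing solution) in 0.5% Tween 80 in Labrafil given by oral gavage to fasted female rats, 206-213 g, at 100 μCi/kg. One rat per time point was euthanized and snap-frozen. Sagittal 40 µm whole-body sections were read by QWBA phosphor imaging against [14C]glucose standards. Results are in µg eq apixaban/g, with LLOQ 0.037 μg eq/g.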
# [9] = system: Thymus; assay: Biodistribution in female Sprague-Dawley rat thymus at 5 mg/kg, po administered as single dose measured after 0.5 hrs; type: ADME, organism-based; design: dose 5 mg/kg, dosed compound name [14C]-apixaban, route oral; settings: in vivo; method in brief: as §1
# [10] = system: Lung; assay: Biodistribution in male Sprague-Dawley rat lung at 5 mg/kg, po administered as single dose measured after 24 hrs; type: ADME, organism-based; design: dose 5 mg/kg, dosed compound name [14C]-apixaban, route oral; settings: in vivo
# Method in brief: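 [14C]apixaban (1.0 mg/mL, 20 μCi/mL) in 0.5% Tween 80 in Labrafil, given by oral gavage at 100 μCi/kg to male rats (225-252 g) fasted overnight through 4 h post-dose. One rat per time point. Carcasses frozen in hexane/dry ice and cut into 40 µm sagittal sections. QWBA read on phosphor plates against [14C]glucose standards, reported as µg eq/g. LLOQ 0.037 µg eq/g.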
# [11] = system: Rattus norvegicus; assay: Biodistribution in male Sprague-Dawley rat bone marrow at 5 mg/kg, po administered as single dose measured after 1 hr; type: ADME, organism-based; design: dose 5 mg/kg, dosed compound name [14C]-apixaban, route oral; settings: in vivo
# Method in brief: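 Fasted male rats, 225-252 g, received [14C]apixaban by single oral gavage at 100 μCi/kg in 0.5% Tween 80/Labrafil. One rat was killed per time point and the carcass frozen. Tissue radioactivity was quantified by QWBA (40 µm sagittal sections, phosphor plate, [14C]glucose calibration) as µg eq apixaban/g, with LLOQ 0.037 μg eq/g.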
# [12] = system: Rattus norvegicus; assay: Biodistribution in male Sprague-Dawley rat salivary gland at 5 mg/kg, po administered as single dose measured after 1 hr; type: ADME, organism-based; design: dose 5 mg/kg, dosed compound name [14C]-apixaban, route oral; settings: in vivo
# [13] = system: Brain; assay: Biodistribution in male Sprague-Dawley rat brain at 5 mg/kg, po administered as single dose measured after 4 hrs; type: ADME, organism-based; design: dose 5 mg/kg, dosed compound name [14C]-apixaban, route oral; settings: in vivo
# [14] = system: Muscle tissue; assay: Biodistribution in pregnant Sprague-Dawley rat muscle at 5 mg/kg, po administered as single dose measured after 24 hrs; type: ADME, organism-based; design: dose 5 mg/kg, dosed compound name [14C]-apixaban, route oral; settings: in vivo
# Method in brief: (§3)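 Pregnant SD rats (270-319 g) were fasted overnight and given one oral gavage of 5 mg/kg (100 μCi/kg) in 0.5% Tween 80 in Labrafil. One rat was euthanized per time point (0.5, 1, 4, 8, 24, 48 h) and the carcass frozen. 40 µm sagittal sections were phosphor-imaged against [14C]glucose standards and results reported as µg eq/g; LLOQ 0.037 µg eq/g.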
# [15] = system: Thymus; assay: Biodistribution in pregnant Sprague-Dawley rat thymus at 5 mg/kg, po administered as single dose measured after 24 hrs; type: ADME, organism-based; design: dose 5 mg/kg, dosed compound name [14C]-apixaban, route oral; settings: in vivo; method in brief: as §3
# [16] = Drug level in lactating Sprague-Dawley rat milk at 5 mg/kg, po administered as single dose after 0.5 hrs; type: ADME, organism-based; design: dose 5 mg/kg, dosed compound name [14C]-apixaban, route oral; settings: in vivo
# [17] = system: Rattus norvegicus; assay: Biodistribution in fetal liver of pregnant Sprague-Dawley rat at 5 mg/kg, po administered as single dose measured after 48 hrs; type: ADME, organism-based; design: dose 5 mg/kg, dosed compound name [14C]-apixaban, route oral; settings: in vivo
# Method in brief: (§4)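 Fasted pregnant SD rats (n=6, 270-319 g) each received one oral gavage dose of [14C]apixaban, 5 mg/kg (100 μCi/kg), in 0.5% Tween 80/Labrafil. One rat was killed at each of 0.5, 1, 4, 8, 24 and 48 h. Carcasses were frozen in hexane/dry ice, cut into 40 µm sagittal sections, exposed to phosphor plates and quantified against [14C]glucose standards as µg eq/g. LLOQ was 0.037 µg eq/g.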
# [18] = system: Adrenal gland; assay: Biodistribution in pregnant Sprague-Dawley rat adrenal gland at 5 mg/kg, po administered as single dose measured after 4 hrs; type: ADME, organism-based; design: dose 5 mg/kg, dosed compound name [14C]-apixaban, route oral; settings: in vivo; method in brief: as §4
# [19] = system: Brain; assay: Biodistribution in pregnant Sprague-Dawley rat brain at 5 mg/kg, po administered as single dose measured after 4 hrs; type: ADME, organism-based; design: dose 5 mg/kg, dosed compound name [14C]-apixaban, route oral; settings: in vivo
# [20] = system: Rattus norvegicus; assay: Biodistribution in fetal liver of pregnant Sprague-Dawley rat at 5 mg/kg, po administered as single dose measured after 4 hrs; type: ADME, organism-based; design: dose 5 mg/kg, dosed compound name [14C]-apixaban, route oral; settings: in vivo
# Method in brief: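 Pregnant rats, 270-319 g and fasted overnight, received [14C]apixaban by oral gavage at 100 μCi/kg in 0.5% Tween 80/Labrafil. One dam per time point was euthanized and frozen in hexane/dry ice. Fetal tissue radioactivity was measured by QWBA on 40 µm sagittal sections calibrated with [14C]glucose standards. Values are in µg eq/g, with LLOQ 0.037 μg eq/g.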
# [21] = system: Blood; assay: AUC (0 to t) in pregnant Sprague-Dawley rat blood at 5 mg/kg, po administered as single dose; type: ADME, organism-based; design: dose 5 mg/kg, dosed compound name [14C]-apixaban, route oral; settings: in vivo
# [22] = system: Spleen; assay: Biodistribution in pregnant Sprague-Dawley rat spleen at 5 mg/kg, po administered as single dose measured after 0.5 hrs; type: ADME, organism-based; design: dose 5 mg/kg, dosed compound name [14C]-apixaban, route oral; settings: in vivo
# [23] = Drug excretion in Sprague-Dawley rat urine assessed as apixaban level at 30 mg/kg, po by HPLC method; settings: read-out: Compound recovery
compound,measurement,setting,value
COc1ccc(-n2nc(C(N)=O)c3c2C(=O)N(c2ccc(N4CCCC[14C]4=O)cc2)CC3)cc1,Radiolabel recovery,[1],0.21 ugequiv/g
same,Radiolabel recovery,[2],0.3 ugequiv/g
same,Radiolabel recovery,[3],Not sampled as not visualised in autoradiograph
same,Radiolabel recovery,[4],< 0.037 ugequiv/g
same,Radiolabel recovery,[5],Not detected assumed BLQ
same,Radiolabel recovery,[6],Not detected assumed BLQ
same,Radiolabel recovery,[7],Not detected assumed BLQ
same,Radiolabel recovery,[8],0.17 ugequiv/g
same,Radiolabel recovery,[9],0.2 ugequiv/g
same,Radiolabel recovery,[10],< 0.037 ugequiv/g
same,Radiolabel recovery,[11],0.57 ugequiv/g
same,Radiolabel recovery,[12],0.72 ugequiv/g
same,Radiolabel recovery,[13],< 0.037 ugequiv/g
same,Radiolabel recovery,[14],Not detected assumed BLQ
same,Radiolabel recovery,[15],Not detected assumed BLQ
same,Radiolabel recovery,[16],2.75 µg/mL
same,Radiolabel recovery,[17],Not sampled as not visualised in autoradiograph
same,Radiolabel recovery,[18],2.3 ugequiv/g
same,Radiolabel recovery,[19],< 0.037 ugequiv/g
same,Radiolabel recovery,[20],0.32 ugequiv/g
same,AUCt,[21],6980 ngequiv.hr/g
same,Radiolabel recovery,[22],0.46 ugequiv/g
same,dose excreted,[23],93%
